TNAP act hi DEA: activators of human TNAP at high phosphate acceptor concentration | P05186 | purified TNAP, CDP-star luminescence, 1 M DEA, 30 min; hits give high values; 0 = EDTA background, 1 = DMSO-only activity | activation factor at 20 µM | 200,000 tested, under 10 active | AID 1136;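 active = activation factor at least 2 at 20 µM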
Target sequence (P05186 whole entry, looked up): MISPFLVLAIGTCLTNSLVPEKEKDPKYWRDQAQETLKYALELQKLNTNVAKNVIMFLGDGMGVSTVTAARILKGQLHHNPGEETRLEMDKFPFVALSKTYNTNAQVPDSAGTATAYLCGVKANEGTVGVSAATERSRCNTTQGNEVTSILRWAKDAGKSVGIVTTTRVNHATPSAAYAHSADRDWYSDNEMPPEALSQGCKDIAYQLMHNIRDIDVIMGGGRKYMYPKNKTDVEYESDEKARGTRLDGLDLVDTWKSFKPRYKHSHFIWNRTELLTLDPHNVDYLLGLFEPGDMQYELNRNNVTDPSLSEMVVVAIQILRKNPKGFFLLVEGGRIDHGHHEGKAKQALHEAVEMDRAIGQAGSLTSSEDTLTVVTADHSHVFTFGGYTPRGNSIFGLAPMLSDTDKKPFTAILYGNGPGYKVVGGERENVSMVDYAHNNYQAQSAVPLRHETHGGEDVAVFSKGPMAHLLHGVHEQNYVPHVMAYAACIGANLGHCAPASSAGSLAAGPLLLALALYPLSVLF
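Assay system: human TNAP; Input: enzyme diluted 1/800 final; Reagent: CDP-star luminogenic substrate at 100 µM final; Timing: 30 min, room temperature; Signal: luminescence; Evaluation: TNAP activation factor scaled between EDTA and DMSO control wells.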
TNAP inh no acc: TNAP (human) inhibition, acceptor-free conditions. AID 1012. 200,000 tested, 0.26% active. P05186. purified TNAP, CDP-star luminescence, 30 min. inhibition, % at 20 µM;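 active = tissue-nonspecific alkaline phosphatase inhibition above about 50% at 20 µM in the single-dose screen, limit read from the data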;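 note: 0% = DMSO negative control and 100% = EDTA positive control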
L major viab: inhibitors of Leishmania major promastigote growth; Leishmania major promastigotes, resazurin fluorescence viability; 200,000 tested, 9% active; inhibition, % at 10 µM; in the data active = inhibition above about 50%;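 note: promastigotes grown with compound for 44 hours at 28 °C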
HCT116 PTEN-null: growth suppressors of cells with PTEN tumor suppressor deletion | HCT116 PTEN-null viability, CellTiter-Glo, 60 h; hits give low values | viability, % at 10 µM | 140,000 tested, 1.2% active | AID 827;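 active = viability at or below a set limit, 4 SD under the median of all tested compounds, cut at about 3.7% in these data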;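 note: PTEN knockout HCT116 line with beta catenin targeted HCT116 as companion control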
TNAP inh hi DEA: TNAP (human) inhibition, high acceptor. P05186. purified TNAP, CDP-star luminescence, 1 M DEA. inhibition, % at 20 µM. 200,000 tested, 0.03% active. AID 1135;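 active = over 50% inhibition of tissue-nonspecific alkaline phosphatase at 20 µM in the single-dose screen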;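 note: plate controls were DMSO wells for no effect and EDTA-quenched wells as full inhibition for full effect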
bCat KO growth: beta-catenin-lacking colon tumor cell growth suppression; HCT116 beta-catenin knockout viability, CellTiter-Glo, 60 h; hits give low values; viability, % at 10 µM; 140,000 tested, 1.5% active; AID 818;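 active = viability at or under a set limit, the compound median less 4 SD, cut at about 6% in these data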;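 note: 0% = Hyamine 1622 control at 20 µM and 100% = untreated cell control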
* = called active by the depositor. Shown are actives, neighbours in structure and some others; about 9.6% of the full set was active somewhere.

Screening CCOC(=O)c1c(N2C(=O)C3C4C=CC(C4)C3C2=O)sc2c1CCC(C)C2 (centres undefined) returned TNAP act hi DEA 1, TNAP inh no acc -5.4, L major viab 1.9, HCT116 PTEN-null 79.7, TNAP inh hi DEA -1.5 and bCat KO growth 77.8.
`Cc1cc(=O)oc(C)c1C(=O)NC1CCCCCCC1` gave TNAP act hi DEA 1, TNAP inh no acc 1.4, L major viab 3.9 and TNAP inh hi DEA -2.3.
Screening C/C(=N/NC(=O)CNC(=O)/C=C/c1ccco1)c1ccc(Cl)cc1 returned TNAP act hi DEA 1, TNAP inh no acc -7.1, L major viab -4.8 and TNAP inh hi DEA -4.7.
CC1(C)CC(=O)c2c(-c3cccs3)n[nH]c2C1 was read as TNAP act hi DEA 0.9, TNAP inh no acc 87.6*, L major viab 3.2, HCT116 PTEN-null 104.7, TNAP inh hi DEA 7.5 and bCat KO growth 105.2.
Cc1ccc(N(Cc2ccc(C(=O)NN=C3CCN(C)CC3)cc2)S(C)(=O)=O)cc1C was read as TNAP act hi DEA 1, TNAP inh no acc -9.3, L major viab 34.4, HCT116 PTEN-null 98.8, TNAP inh hi DEA 1.0 and bCat KO growth 101.5.
Cc1cc(N2CCC(C)CC2)nc(-n2nc(C)cc2C)n1 was read as TNAP act hi DEA 1.1, TNAP inh no acc -6.2, L major viab 97.1*, HCT116 PTEN-null 48.5, TNAP inh hi DEA -7.8 and bCat KO growth 36.7.
Screening Oc1ccccc1/C=N/Nc1ccnc(SCc2ccccc2)n1 returned TNAP act hi DEA 0.9, TNAP inh no acc -60.5, L major viab 96.2*, HCT116 PTEN-null 69.1, TNAP inh hi DEA 7.3 and bCat KO growth 63.8.
Screening CC12CCC(C(=O)Nc3cc(Cl)ccc3Cl)(C(Br)C1=O)C2(C)C (centres undefined) returned TNAP act hi DEA 1, TNAP inh no acc -4.2, L major viab 9.1, HCT116 PTEN-null 87.6, TNAP inh hi DEA -0.4 and bCat KO growth 90.7.
CC(=O)NC(Cc1c[nH]c2ccccc12)C(=O)Nc1ccc2c(c1)OCO2 (centres undefined) was read as TNAP act hi DEA 1.1, TNAP inh no acc -11.9, L major viab -3.1, HCT116 PTEN-null 94.5, TNAP inh hi DEA -5.7 and bCat KO growth 84.9.
For O=C(CCCc1c[nH]c2ccccc12)NCc1cccs1 the results were TNAP act hi DEA 1, TNAP inh no acc -7.8, L major viab -4.7 and TNAP inh hi DEA -4.9.
For Cn1c(C(=O)N2CCC(C(=O)N3CCN(Cc4ccc5c(c4)OCO5)CC3)CC2)cc2sccc21 the results were TNAP act hi DEA 1, TNAP inh no acc 0.3, L major viab 8.0, HCT116 PTEN-null 75.6, TNAP inh hi DEA -4.9 and bCat KO growth 72.6.
`CC1CCCCC1NC(=O)/C(C#N)=C/c1ccc2c(c1)OCCO2` (centres undefined) gave TNAP act hi DEA 1, TNAP inh no acc -0.1, L major viab 59.3*, HCT116 PTEN-null 60.6, TNAP inh hi DEA 1.2 and bCat KO growth 50.5.
COc1ccc(C2NCCc3c2[nH]c2ccccc32)cc1CSc1nc2ccccc2s1 (centres undefined) was read as TNAP act hi DEA 1.1, TNAP inh no acc -9.1, L major viab 60.4*, HCT116 PTEN-null 1.3*, TNAP inh hi DEA -6.2 and bCat KO growth 1.4*.
`CCNC(=S)N(Cc1cc2c(C)ccc(C)c2[nH]c1=O)C1CCCC1` gave TNAP act hi DEA 1, TNAP inh no acc -4.5, L major viab 66.6* and TNAP inh hi DEA -2.8.
CCCCn1c(=N)n(CC(O)COc2ccc(C)cc2)c2ccccc21 (centres undefined) was read as TNAP act hi DEA 1.1, TNAP inh no acc -7.9, L major viab 100.6*, HCT116 PTEN-null 1.7*, TNAP inh hi DEA -8.5 and bCat KO growth 2.0*.
`CCOc1ccccc1OCCOCCN1CC(C)OC(C)C1` (centres undefined) gave TNAP act hi DEA 1, TNAP inh no acc -11.9, L major viab 63.2*, HCT116 PTEN-null 103.4, TNAP inh hi DEA -3.3 and bCat KO growth 92.8.
`Cc1ccc(Cn2c(CN3CCN(C(=O)c4ccco4)CC3)nc3c2c(=O)n(C)c(=O)n3C)cc1` gave TNAP act hi DEA 1, TNAP inh no acc -9.1, L major viab 78.1*, HCT116 PTEN-null 84.2, TNAP inh hi DEA -2.7 and bCat KO growth 79.7.
Screening O=[N+]([O-])c1cc(S(=O)(=O)N2CCCC2)ccc1NCCc1ccccc1 returned TNAP act hi DEA 1, TNAP inh no acc -0.8, L major viab 57.8*, HCT116 PTEN-null 94.8, TNAP inh hi DEA 0.2 and bCat KO growth 82.5.
`Oc1ccc(/C=N/NC(=S)Nc2cccnc2)c(O)c1` gave TNAP act hi DEA 1, TNAP inh no acc -35.0, L major viab 84.3*, HCT116 PTEN-null 7.8, TNAP inh hi DEA -4.0 and bCat KO growth 12.9.
`COc1ccccc1C(CNC(=O)c1ccc(S(=O)(=O)NCc2ccco2)cc1)N(C)C` (centres undefined) gave TNAP act hi DEA 1, TNAP inh no acc -4.5, L major viab 51.0*, HCT116 PTEN-null 104.9, TNAP inh hi DEA -0.7 and bCat KO growth 95.8.
`O=C(N/N=C/c1ccccc1C(=O)O)c1ccccc1Br` gave TNAP act hi DEA 1, TNAP inh no acc 6.1, L major viab -1.2 and TNAP inh hi DEA -0.5.
`COc1ccc2cc(C(c3nnnn3C3CCCCC3)N3CCCCCC3)c3nnnn3c2c1` (centres undefined) gave L major viab 21.1.
`O=C(Nc1ccccc1)C12CC3CC(C1)CC(n1cnc([N+](=O)[O-])n1)(C3)C2` gave TNAP act hi DEA 1.1, TNAP inh no acc -13.3, L major viab 71.7*, HCT116 PTEN-null 85.1, TNAP inh hi DEA -5.9 and bCat KO growth 85.1.
Screening NS(=O)(=O)c1cccc(NC(=O)CN2CCN(Cc3ccc4c(c3)OCO4)CC2)c1 returned TNAP act hi DEA 1, TNAP inh no acc 4.3, L major viab 53.0*, HCT116 PTEN-null 96.1, TNAP inh hi DEA 0.8 and bCat KO growth 99.0.
`CN(C)c1ccc(NC(=O)c2cn(-c3ccccc3)nc2-c2cccs2)cc1` gave TNAP act hi DEA 1, TNAP inh no acc -11.2, L major viab 5.8, HCT116 PTEN-null 98.7, TNAP inh hi DEA -2.8 and bCat KO growth 105.1.
Screening O=S(=O)(Nc1nc2ccccc2nc1Cl)c1ccc(Cl)cc1 returned TNAP act hi DEA 1, TNAP inh no acc 4.7, L major viab -4.5, HCT116 PTEN-null 93.5, TNAP inh hi DEA -0.5 and bCat KO growth 82.8.
For O=C(Cn1cnc([N+](=O)[O-])n1)N/N=C/c1cccc(Cl)c1 the results were TNAP act hi DEA 1, TNAP inh no acc -13.3, L major viab 63.4* and TNAP inh hi DEA -2.2.
For COc1ccc(C(=O)Oc2coc(CSc3nnc(NC(=O)c4cccs4)s3)cc2=O)cc1 the results were TNAP act hi DEA 1, TNAP inh no acc -7.3, L major viab 2.5, HCT116 PTEN-null 91.8, TNAP inh hi DEA -0.9 and bCat KO growth 85.3.
